Experimental data reported in the RNAGym collection of RNA variant scans (doi:10.1038/s41586-018-0170-7).

B1: tRNA (parent)
chain: GUUCCGUUGGCGUAAUGGUAACGCGUCUCCCUCCUAAGGAGAAGACUGCGGGUUCGAGUCCCGUACGGAACG

Variants of: B1
Test: yeast fitness, log relative to wild type (ln ratio); higher = fitter; tRNA-Arg(CCU), competitive growth, 37 C, 1 M NaCl
Outline: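 BY4742 cells without the chromosomal tRNA-Arg(CCU) gene carried a combinatorial variant library on a HIS3 centromeric plasmid, from two independent transformations. After 4 generations in SC-HIS at 30 °C, pools spent ~6.5 generations (~26.5 h) in SC-HIS 1M NaCl at 37 °C, giving three outputs per input, and 125 bp paired-end Illumina reads counted the variants. Fitness is the natural log of each genotype's generations over the wild type's, with generations taken as OD-scaled log2 output/input frequency weighted by inverse variance across replicates.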

Row | Variant | yeast fitness (ln)
1 | U2G C27U A43C C46U C66U A69G C71U | -0.394
2 | U2G C66U A70U C71U | -0.543
3 | U2G G6A A43C C66U A69G C71U | -0.284
4 | U2G G6A A69G C71U | -0.113
5 | U2G G6A A43C C66U A70U C71U | -0.49
6 | U2G C27U A43C C66U A70U C71U | -0.333
7 | U2G G6A A69G A70U C71U | -0.264
8 | U2G C27U C46U C66U A69G C71U | -0.312
9 | U2G C27U A43C C66A A69G A70G C71U | -0.305
10 | U2G G6A C27U A43C C66A A69G C71U | -0.379
11 | U2G C27U A43C C46U C66A | -0.124
12 | U2G C27U A43C C46U C66U | -0.146
13 | U2G C46U C66A A70G C71U | -0.116
14 | U2G G6A C27U A43C C46U C66U | -0.102
15 | U2G G6A C27U A43C C46U C66A | -0.189
16 | U2G G6A A43C A70U C71U | -0.169
17 | U2G C27U C66A C71U | -0.148
18 | U2G C27U A43C C66U A69G A70G C71U | -0.402
19 | U2G G6A C27U A70G C71U | -0.216
20 | U2G C66U | -0.0538
21 | U2G C66A | -0.0285

Row | Variant | yeast fitness (ln)
22 | U2G G6A C27U A43C C46U C66U C71U | -0.282
23 | U2G C27U A43C C46U C66U C71U | -0.292
24 | U2G G6A C27U A43C C66A A69G A70G C71U | -0.366
25 | U2G G6A A70G C71U | -0.142
26 | U2G G6A A43C A69G A70U C71U | -0.364
27 | U2G G6A C27U A43C C46U A69G A70G C71U | -0.297
28 | U2G G6A C27U A43C C46U C66A A69G A70U | -0.187
29 | U2G C46U C66U | -0.0936
30 | U2G C46U C66A | -0.0933
31 | U2G C27U A43C C46U A70G C71U | -0.115
32 | U2G G6A C27U A43C C66U A69G A70U | -0.326
33 | U2G G6A C27U A43C C66U A69G A70G | -0.3
34 | U2G G6A C27U A43C C46U C66A A69G A70G C71U | -0.252
35 | U2G C27U C46U C66A A69G A70U C71U | -0.383
36 | U2G G6A A43C C46U A70U C71U | -0.118
37 | U2G G6A C27U A43C C66A A69G A70U | -0.301
38 | U2G G6A C27U A43C C66A A69G A70G | -0.368
39 | U2G C46U C66U A69G C71U | -0.209
40 | U2G C66U A69G A70U C71U | -0.381
41 | U2G G6A A43C C66U C71U | -0.388
42 | U2G G6A A69G A70G C71U | -0.181

Row | Variant | yeast fitness (ln)
43 | U2G C27U A43C C46U C66A A70U | -0.0794
44 | U2G C27U A43C C46U C66A A70G | -0.16
45 | U2G C66A A70U | -0.157
46 | U2G C66A A70G | -0.0918
47 | U2G G6A A43C C66U A70G C71U | -0.186
48 | U2G C27U A43C C66A A70U | -0.0548
49 | U2G C27U A43C C66A A70G | -0.179
50 | U2G C66A A69G A70G | -0.148
51 | U2G C66A A69G A70U | -0.131
52 | U2G C66U C71U | -0.181
53 | U2G C27U C46U C66A A69G C71U | -0.301
54 | U2G C27U C46U A69G A70G | -0.355
55 | U2G C27U C46U A69G A70U | -0.0139
56 | U2G C27U A43C C46U C66A A69G C71U | -0.34
57 | U2G G6A A43C A69G C71U | -0.364
58 | U2G G6A A69G | -0.135
59 | U2G C46U C66A A70U C71U | -0.0966
60 | U2G C27U C46U A69G C71U | -0.112
61 | U2G G6A C27U A43C C66U A69G A70G C71U | -0.386
62 | U2G G6A A43C C66A A70U | -0.12
63 | U2G G6A A43C C66A A70G | -0.187

Row | Variant | yeast fitness (ln)
64 | U2G C27U A43C C66U C71U | -0.364
65 | U2G G6A C27U A69G C71U | -0.268
66 | U2G C27U A43C C46U C66U A69G A70U C71U | -0.395
67 | U2G C27U C46U C66U A69G A70G C71U | -0.245
68 | U2G G6A C27U A43C C46U C66U A69G A70U C71U | -0.433
69 | U2G G6A A43C A69G A70G C71U | -0.233
70 | U2G C27U C46U C66U A69G A70U C71U | -0.376
71 | U2G C27U A43C C66A | -0.171
72 | U2G C27U A43C C66U | -0.214
73 | U2G G6A A43C C46U C66U A69G A70G | -0.199
74 | U2G G6A A43C C46U C66U A69G A70U | -0.0409
75 | U2G G6A A43C C66A A70U C71U | -0.33
76 | U2G G6A C27U A43C C46U C66A A70G C71U | -0.19
77 | U2G G6A C27U C46U A69G A70U C71U | -0.368
78 | U2G G6A C27U A43C C46U C66U A69G A70G | -0.23
79 | U2G G6A C27U A43C C46U C66U A69G A70U | -0.292
80 | U2G C27U A43C C66U A70G C71U | -0.331
81 | U2G G6A | -0.00406
82 | U2G G6A A43C C46U C66A A70U C71U | -0.227
83 | U2G C27U C46U C66A A69G A70G C71U | -0.184
